Reference: ChEMBL document CHEMBL4732250, “Investigations on substituted (2-aminothiazol-5-yl)(imidazo[1,2-a]pyridin-3-yl)methanones for the treatment of Alzheimer's disease” (Bioorg Med Chem, 2021)

Columns and labels:
Type in all cases: functional
[1] = test system: Rattus norvegicus; experiment: Antiinflammatory activity in Sprague-Dawley rat acute model of carrageenan-induced paw edema assessed as inhibition of rat paw edema at 50 mg/kg, po pre treated for 1 hr followed by carrageenan-stimulation and measured after 3 hrs by plethysmometeric method relative to control; details: time 4 hrs
Outline: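 SD rats of either sex, 150–200 g, n = 6, dosed orally in 0.2% agar suspension. After 1 h, 0.1 mL 1% carrageenan in saline injected into the left hind sub-plantar paw. Paw volume measured by mercury plethysmometer before and 3 h after injection. % edema inhibition calculated. Mean ± SEM.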

[2] = test system: Rattus norvegicus; experiment: Antiinflammatory activity in Sprague-Dawley rat chronic model of formalin-induced paw edema assessed as inhibition of rat paw edema at 50 mg/kg, po pre treated for 1 hr followed by formalin-stimulation and measured after 2 days by plethysmometeric method relative to control; details: 48 h, time 2 day
Outline: (§1)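 Chronic paw edema. Oral pre-dose in 0.2% agar; after 1 h, 0.1 mL 2% formalin in saline injected into the left hind sub-plantar paw, repeated on 5 consecutive days. Paw volume by plethysmometer. % inhibition of edema size relative to disease control, days 1–5. n = 6, mean ± SEM, one-way ANOVA with Tukey's test.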

[3] = test system: Rattus norvegicus; experiment: Antiinflammatory activity in Sprague-Dawley rat chronic model of formalin-induced paw edema assessed as inhibition of rat paw edema at 50 mg/kg, po pre treated for 1 hr followed by formalin-stimulation and measured after 5 day by plethysmometeric method relative to control; details: 120 h; outline: as §1
[4] = test system: Rattus norvegicus; experiment: Antiinflammatory activity in Sprague-Dawley rat chronic model of formalin-induced paw edema assessed as inhibition of rat paw edema at 50 mg/kg, po pre treated for 1 hr followed by formalin-stimulation and measured after 3 days by plethysmometeric method relative to control; details: 72 h, time 3 day; outline: as §1
[5] = test system: Rattus norvegicus; experiment: Antiinflammatory activity in Sprague-Dawley rat chronic model of formalin-induced paw edema assessed as inhibition of rat paw edema at 50 mg/kg, po pre treated for 1 hr followed by formalin-stimulation and measured after 4 days by plethysmometeric method relative to control; details: 96 h, time 4 day; outline: as §1
[6] = test system: Rattus norvegicus; experiment: Antiinflammatory activity in Sprague-Dawley rat chronic model of formalin-induced paw edema assessed as inhibition of rat paw edema at 50 mg/kg, po pre treated for 1 hr followed by formalin-stimulation and measured after 1 day by plethysmometeric method relative to control; details: 24 h; outline: as §1
[7] = test system: Rattus norvegicus; experiment: Antiinflammatory activity in Sprague-Dawley rat chronic model of formalin-induced paw edema assessed as inhibition of rat paw edema at 40 mg/kg, po pre treated for 1 hr followed by formalin-stimulation and measured after 4 days by plethysmometeric method relative to control; details: 96 h, time 4 day; outline: as §1
[8] = test system: Rattus norvegicus; experiment: Antiinflammatory activity in Sprague-Dawley rat chronic model of formalin-induced paw edema assessed as inhibition of rat paw edema at 40 mg/kg, po pre treated for 1 hr followed by formalin-stimulation and measured after 2 days by plethysmometeric method relative to control; details: 48 h, time 2 day; outline: as §1
[9] = test system: Rattus norvegicus; experiment: Antiinflammatory activity in Sprague-Dawley rat chronic model of formalin-induced paw edema assessed as inhibition of rat paw edema at 40 mg/kg, po pre treated for 1 hr followed by formalin-stimulation and measured after 1 day by plethysmometeric method relative to control; details: 24 h; outline: as §1
[10] = test system: Rattus norvegicus; experiment: Antiinflammatory activity in Sprague-Dawley rat chronic model of formalin-induced paw edema assessed as inhibition of rat paw edema at 40 mg/kg, po pre treated for 1 hr followed by formalin-stimulation and measured after 3 days by plethysmometeric method relative to control; details: 72 h, time 3 day; outline: as §1
[11] = test system: Rattus norvegicus; experiment: Antiinflammatory activity in Sprague-Dawley rat chronic model of formalin-induced paw edema assessed as inhibition of rat paw edema at 40 mg/kg, po pre treated for 1 hr followed by formalin-stimulation and measured after 5 days by plethysmometeric method relative to control; details: 120 h, time 5 day; outline: as §1

Cc1ccc2ncc(C(=O)c3cnc(N)s3)n2c1
inhibition in vivo at 50 mg/kg [1]: 53%

Cc1cccn2c(C(=O)c3sc(N)nc3-c3ccccc3)cnc12
inhibition in vivo at 50 mg/kg [1]: 20%

Cc1cccn2c(C(=O)c3cnc(N)s3)cnc12
inhibition in vivo at 50 mg/kg [1]: 31%

Cc1nc(N)sc1C(=O)c1cnc2ccccn12
inhibition in vivo at 50 mg/kg [1]: 53%

Cc1ccc2ncc(C(=O)c3sc(N)nc3-c3ccccc3)n2c1
inhibition in vivo at 50 mg/kg [1]: 77%

Cc1cccn2c(C(=O)c3sc(N)nc3N(C)C)cnc12
inhibition in vivo at 50 mg/kg [2]: 56% | inhibition in vivo at 50 mg/kg [3]: 54% | inhibition in vivo at 50 mg/kg [4]: 56% | inhibition in vivo at 50 mg/kg [5]: 54% | inhibition in vivo at 50 mg/kg [1]: 81% | inhibition in vivo at 50 mg/kg [6]: 55%

Cc1nc(N)sc1C(=O)c1cnc2c(C)cccn12
inhibition in vivo at 50 mg/kg [1]: 45%

CN(C)c1nc(N)sc1C(=O)c1cnc2ccccn12
inhibition in vivo at 50 mg/kg [1]: 32%

Cc1ccc(-c2cc(C(F)(F)F)nn2-c2ccc(S(N)(=O)=O)cc2)cc1 [CELECOXIB]
inhibition in vivo at 40 mg/kg [7]: 70% | inhibition in vivo at 40 mg/kg [8]: 74% | inhibition in vivo at 40 mg/kg [9]: 67% | inhibition in vivo at 40 mg/kg [10]: 70% | inhibition in vivo at 40 mg/kg [11]: 68%
